High-throughput results (PubChem)
Rows were chosen to be rich in hits. Some 1.4% of all compounds tested hit in one or more screens of this group.
T cell HTS = modulators of CD8 T cell-vesicle binding, primary screen, mouse 2C CD8+ T cells, flow cytometry; 2C CD8+ T cell-vesicle binding; active compounds read low; response (vesicle binding), % at 7 µM; actives 0.068% (n = 330,000); AID 2052, 2009;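 active means response, share of CD8 T cells binding vesicles, and their 90th percentile fluorescence all below set limits, cut at about 80% in these data, passing the limit was not always enough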;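 further: values below 100% mean blocked vesicle binding to the CD8+ T cells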
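Benchmarks: naked versus QL9-loaded vesicles / Assay system: purified 2C TCR transgenic mouse naive CD8+ T cells / Technique: high-throughput flow cytometry with anti-B7-1 and anti-CD8 staining / Timing: Cell–vesicle co-incubation 1.5 h at 37 °C, staining 20 min on ice / Read-out: percent CD8+ FL2 mean versus row control / Probe or stimulus: QL9-loaded Drosophila micro-vesicles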
Casp6 inh = human caspase-6 inhibitors, primary screen, biochemical, VEID-R110 fluorescence, single point, set 2; purified caspase-6, Z-VEID-R110 cleavage fluorescence; inhibition, % at 12.5 µM; P55212; actives 0.53% (n = 350,000);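 active means mean inhibition across replicates at least about 35%, with every replicate also reaching that limit, limit read from the data; inconclusive means only one of the two criteria met; inactive means neither criterion met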;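 further: 0% = median of neutral control wells and 100% = no fluorescence left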
Target sequence (P55212 24-179 limits assumed): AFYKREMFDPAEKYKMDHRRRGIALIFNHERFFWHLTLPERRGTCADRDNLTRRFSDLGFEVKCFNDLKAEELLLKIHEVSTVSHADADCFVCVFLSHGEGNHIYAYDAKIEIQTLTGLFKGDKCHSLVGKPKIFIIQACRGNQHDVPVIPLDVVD
Target sequence (P55212 194-293 limits assumed): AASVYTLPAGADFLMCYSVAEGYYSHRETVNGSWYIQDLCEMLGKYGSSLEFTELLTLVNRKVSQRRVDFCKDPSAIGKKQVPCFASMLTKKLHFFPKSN
Myeloid diff MLP = induction of myeloid progenitor differentiation, primary screen, cell-based, flow cytometry, MLPCN library. calls only at 10 µM. actives 1% (n = 360,000). ER-HoxA9 myeloid progenitors, lysozyme-GFP differentiation;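 active means normalized GFP-positive differentiation at or above the plate's own cutoff, the solvent-only control mean plus 3 SD; inconclusive means no clear call, values can overlap the other calls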;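 further: cells exposed to compound for four days before flow analysis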
Vif inh = HIV Vif self-association inhibitors, primary screen, imaging, HEK293T, single point; inhibition, % at 7.49 µM; HEK293T cells, Vif self-association by quenched fluorescence, 24 h; actives 0.35% (n = 340,000); in the data active means inhibition above about 50%, passing the limit was not always enough; inconclusive means no clear call, values can overlap the other calls; inactive means below about 31%
Myeloid diff = inducers of myeloid progenitor differentiation, confirmation, cell-based, GFP/Mac1 flow cytometry, cherry pick 01; shares compounds with Myeloid diff MLP; ER-HoxA9 myeloid progenitors, GFP/Mac1 double-positive flow; calls only; actives 2% (n = 2,300); AID 651706, 2012;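 active means share of green or green-and-red cells above 9 and 9% in run 1 or 4 and 3% in run 2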
GFP autofluor = flagged as fluorescent in myeloid differentiation counter-screen; shares compounds with Myeloid diff MLP; fluorescence response, % (concentration not given with the values); actives 7.4% (n = 2,300); ER-HoxA9 myeloid progenitors, no estrogen, GFP autofluorescence flow cytometry; vehicle wells 0%, positive control 100%;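 active means over 5% cells positive for green fluorescent reporter, or over 2% positive for both it and APC stain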;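 further: range taken on the double positive population between DMSO and positive control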
* hit, by the source's call; i = inactive; ? = inconclusive; · = no result given; + = active, no number.

SMILES	T cell HTS	Casp6 inh	Myeloid diff MLP	Vif inh	Myeloid diff	GFP autofluor
COc1ccc(C(=O)C[n+]2cccc3cc(C)ccc32)cc1	247	-3	i	16	i	42*
CN1C(=O)c2cc(NS(C)(=O)=O)ccc2OC[C@@H]2O[C@@H](CC(=O)NC3CCCCC3)CC[C@H]21	·	0	·	·	·	·
O=C(O)CN1C(=O)/C(=C/c2ccc(SCc3ccccc3)o2)SC1=S	·	52*	i	12	i	0
CCN(Cc1nc2cc(Cl)ccc2c(=O)[nH]1)C(=O)c1cc2c(s1)CCCCC2	·	-4	i	-15	i	0
CN(C(=O)C(C)(C)C)[C@H]1C[C@H]2c3[nH]c4ccccc4c3CCN2C(=O)[C@H]1CO	·	5	i	6	i	2
O=C(C[C@@H]1CC[C@@H](NS(=O)(=O)c2cccc(F)c2)[C@@H](CO)O1)N1CCCCC1	·	0	·	·	·	·
CC(=O)N1CC[C@@H]2[C@@H](CO)N(C)c3ccc(-c4ccccc4)cc3[C@@H]21	·	-2	·	·	·	·
O=C(O)CN1C(=O)/C(=C\c2ccc(OC(=O)c3ccco3)cc2)SC1=S	407	16	i	-3	·	·
COc1ccc(NC(=O)Nc2ccc3c(c2)C(=O)N([C@H](C)CO)C[C@@H](C)[C@@H](CN(C)C(=O)c2ccccc2)OCCCC[C@H](C)O3)cc1	·	-1	·	·	·	·
CCC(=O)N(C)C[C@@H]1Oc2ncc(-c3ccc(C)cc3)cc2C(=O)N([C@H](C)CO)C[C@H]1C	·	-2	·	·	·	·
CCOC(=O)c1cc(-c2ccc(N3CCOCC3)cc2)nn1-c1ccccc1	298	1	i	-12	·	·
O=C(O)CCNC(=O)/C(=C\C=C\c1ccccc1)NC(=O)c1ccccc1	181	0	i	4	i	1
O=C(C[C@@H]1CC[C@@H]2[C@H](COC[C@H](O)CN2Cc2ccccc2F)O1)N[C@H]1CCN(Cc2ccccc2)C1	·	3	·	·	·	·
CC(=O)N1N=C(c2ccc(C)cc2)CC1c1ccc2c(c1)OCO2 (centres undefined)	449	2	i	3	·	·
C[C@H]1CN([C@@H](C)CO)C(=O)c2cc(-c3ccncc3)cnc2O[C@H]1CN(C)C(=O)NC1CCCC1	·	-1	·	·	·	·
CC(C)CC#Cc1ccc2c(c1)O[C@@H](CN(C)C(=O)Cc1ccccc1)[C@@H](C)CN([C@H](C)CO)S2(=O)=O	·	0	·	·	·	·
COC(=O)[C@H]1[C@H](CO)[C@H]2Cn3c(ccc(-c4ccncc4)c3=O)[C@H]2N1CC1CCCC1	·	0	·	·	·	·
C[C@@H]1CN([C@@H](C)CO)C(=O)c2cc(-c3cncnc3)cnc2O[C@H]1CN(C)C(=O)Nc1ccc2c(c1)OCO2	·	-1	·	·	·	·
CCCCOCCCNC(=O)N[C@H](C(=O)OC)C(C)C	347	·	+	4	i	0
CC(SCCc1ccccn1)C(=O)O (centres undefined)	290	·	i	-12	i	0
CCC(C(=O)Nc1sc(C(N)=O)c(C)c1C(=O)OC)c1ccccc1 (centres undefined)	341	3	i	-5	i	0
CCOc1cc(/C=C2\N=C(C)OC2=O)cc(Br)c1OCC(=O)OC	514	4	+	2	i	0
CCN(CC)C(=O)CN1C(=O)C(=O)c2ccccc21	355	5	i	1	i	1
CCCCn1c(N)c(N(CC(C)C)C(=O)c2cc(-c3ccncc3)nc3ccccc23)c(=O)[nH]c1=O	201	3	+	8	i	3
O=C(NC1CCCCC1)N[C@@H]1C=C[C@@H](CC(=O)N2CCOCC2)O[C@@H]1CO	·	4	·	·	·	·
Cc1ccc(-n2cc3c(-c4cccc(Br)c4)nnc(C)c3n2)cc1	381	·	+	-7	·	·
CN(C)S(=O)(=O)c1ccc(C(=O)Nc2ccccc2F)cc1	143	0	i	-2	·	·
